In the library only some 2.4% were active in any assay of this set; here they are far more common.
H9c2 TAG inh = reduces triacylglycerol accumulation in H9c2 cells | Nile Red lipid (TAG) fluorescence; cells loaded with 200 µM oleic acid | inhibition, % at 12.5 µM | 230,000 tested, 0.66% active;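 active = pattern-corrected inhibition of lipid staining of at least 50% with the nuclear-stain viability signal not falling by more than 50%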;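 note: 0% = DMSO wells and 100% = triacsin C control wells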
MC4R antag cAMP = human MC4R antagonism in cAMP assay; inhibition, % at 6.5 µM; 360,000 tested, 0.48% active; MC4R-expressing cells, MTII-stimulated cAMP, LANCE TR-FRET; AID 540295;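 active = inhibition above its plate's cutoff, the mean of tested wells on that plate plus 3 SD, cut at about 29% in these data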;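 note: 0% = Melanotan II alone and 100% = Melanotan II plus saturating MCL0020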
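System: U2OS cells stably expressing human melanocortin 4 receptor (MC4R). Reagent: Melanotan II challenge after compound preincubation. Doses: 6.5 µM. Times: 30-min compound, 1-h challenge, 1-h detection, room temperature. Measured by: TR-FRET with Eu-cAMP and labeled anti-cAMP, 671 nm. Replicates: singlicate.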
MC4R ag barr = agonists of human melanocortin 4 receptor (MC4R) beta-arrestin | 360,000 tested, 0.98% active | AID 540308 | U2OS MC4R beta-arrestin complementation, luminescence; percent of melanotan II response, DMSO zero | P32245 | activation, % at 8.9 µM;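 active = activation above a per-plate cutoff, the mean activation of sample wells on that plate plus 3 SD, cut at about 8% in these data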
NTR1 agonist = agonists of human neurotensin receptor NTR1; NTR1-U2OS beta-arrestin-GFP spot imaging, agonist mode; activation, % at 20 µM; 330,000 tested, 0.17% active; AID 493036;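 active = activation at or above 40% of the spot to cytoplasm intensity ratio, with at least 20 cells analyzed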;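 note: 0% = DMSO without peptide and 100% = 100 nM NTR1 peptide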
Target sequence (P30989 whole entry, looked up): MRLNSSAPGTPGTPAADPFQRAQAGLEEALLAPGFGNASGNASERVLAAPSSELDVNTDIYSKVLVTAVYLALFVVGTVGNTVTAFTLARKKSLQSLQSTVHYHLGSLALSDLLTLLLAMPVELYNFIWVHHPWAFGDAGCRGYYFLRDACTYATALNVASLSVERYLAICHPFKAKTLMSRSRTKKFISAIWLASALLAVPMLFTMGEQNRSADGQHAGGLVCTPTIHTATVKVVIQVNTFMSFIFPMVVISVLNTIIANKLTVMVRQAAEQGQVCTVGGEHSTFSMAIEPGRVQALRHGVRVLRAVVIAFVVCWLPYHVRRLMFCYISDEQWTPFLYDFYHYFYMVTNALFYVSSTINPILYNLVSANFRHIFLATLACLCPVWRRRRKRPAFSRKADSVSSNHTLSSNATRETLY
aDG glyco act = alpha-DG glycosylation activation. AID 624168. activation, % at 10 µM. 360,000 tested, 0.22% active. Pro5-aDG cells, alpha-DG glycosylation AlphaScreen (IIH6); 0% Pro5, 100% B10-LARGE cell signal;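 active = activation of at least 8% versus controls, or a plate z-score of at least 8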;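 note: Pro5 are CHO cells carrying HIG-tagged alpha-DG that lacks glycosylation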
Tb MetRS inh = Trypanosoma brucei MetRS inhibition | purified T. brucei MetRS, ATP depletion, Kinase-Glo luminescence | inhibition, % at 11.9 µM | 360,000 tested, 0.4% active | AID 624268;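 active = inhibition above a per-plate cutoff of the control wells' mean inhibition plus 3 SD, cut at about 5.5% in these data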;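 note: 0% = DMSO wells median and 100% = median of wells with control inhibitor compound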
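Dosing: 11.9 µM compound single dose, 0.9% DMSO; Assay system: purified T. brucei MetRS enzyme; Measured by: Kinase-Glo luciferase luminescence reporting remaining unconsumed ATP; Schedule: 15 min plus 2 h at 25 °C.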
An asterisk follows results filed as active; . = no result given.

SMILES | H9c2 TAG inh | MC4R antag cAMP | MC4R ag barr | NTR1 agonist | aDG glyco act | Tb MetRS inh
O=C(CSc1nc2ccccc2[nH]1)Nc1ccccc1F | . | 0 | 0 | 0 | 0 | -1
Cc1ccc(NC(=O)NCCSc2ccc(C)cc2)cc1 | -9 | 12 | 8.5* | 1 | 0 | 1
Cc1ccc(OCC(=O)N/N=C/c2cn[nH]c2-c2ccc(Cl)c(Cl)c2)cc1 | 40 | 15 | 8.7* | 14 | 0 | 0
CCSc1ccc(C(=O)Nc2ccc(Br)cn2)cc1[N+](=O)[O-] | 1 | 0 | 6 | 0 | 0 | 0
C(=C\c1ccccc1)/CN1CCN(C(c2nnnn2Cc2ccccc2)C2CC2)CC1 (centres undefined) | . | . | . | . | 0 | 1
O=C(NC1=C(Nc2ccc(F)cc2)C(=O)c2ccccc2C1=O)c1ccc(Cl)cc1 | . | -3 | -2 | 2 | 5.4* | -1
Cc1c(NC(=O)CSc2nc3ccc(Cl)cc3[nH]2)c(=O)n(-c2ccccc2)n1C | . | 0 | -1 | -2 | 1 | 3
CCCCNC(=O)c1c(N)[nH]c(C(=O)c2ccccc2)c1-c1ccccn1 | . | . | . | . | 0 | -1
Cc1cccc(N2CCN(S(=O)(=O)c3ccc(-c4ccc(=O)[nH]n4)o3)CC2)c1C | . | 16 | 8.3* | 0 | 0 | 1
O=C(C[C@H]1C[C@H](C(=O)N2CCCCC2)[C@@]2(CCc3ccccc3)c3[nH]c4cc(-c5ccco5)ccc4c3CCN2C1=O)NCc1cccc(C(F)(F)F)c1 | 58* | 2 | 0 | 4 | 0 | 0
O=[N+]([O-])c1nn(-c2ccccc2)[n+]([O-])c1N1CCN(c2ccccc2F)CC1 | 3 | -5 | 9.3* | 2 | 0 | -1
C(=C\c1ccccc1)/CN1CCN(C(CCc2ccccc2)c2nnnn2C2CCCC2)CC1 (centres undefined) | . | . | . | . | 0 | 0
O=C(N/N=C/c1ccc(O)c(O)c1O)/C(=C/c1ccc([N+](=O)[O-])cc1)NC(=O)c1ccccc1 | -14 | 1 | -2 | 3 | 0 | 12*
Cc1ccc(Cl)cc1Nc1nc(-c2sc(NC(=O)c3ccco3)nc2C)cs1 | 9 | 17 | 0 | -1 | 0 | -1
OC[C@@H]1CN(Cc2ccc(-c3ccccc3)cc2)C[C@H](n2cnc3c(NCc4ccc(F)cc4)ncnc32)O1 | 25 | 14 | 3 | . | 5 | 0
CCOc1ccc(NC(=S)Nc2ccc3nsnc3c2)cc1 | . | -14 | 5 | 1 | 7.8* | 5
COC(=O)C1=CN(c2ccc(C(C)(C)C)cc2)C(N)=C(C#N)C1c1ccccc1F (centres undefined) | . | . | . | . | 0 | -1
COc1ccc(C(=O)c2[nH]c(N)c(C(=O)NCCc3c[nH]c4ccccc34)c2-c2ccc(OC)c(OC)c2)cc1 | . | . | . | . | 0 | 0
Cc1ccc(CN=Cc2[nH]c3ccc(Br)c(Cl)c3c2O)cc1 | . | -11 | -3 | -3 | 3.9* | 0
CCC(C(=O)NC(C)(C)C)n1c(-c2cccc(NC(C)=O)c2)nc2ccccc21 (centres undefined) | . | . | . | . | 4 | 0
S=C(NCc1ccc(Cl)cc1Cl)Nc1ccccc1 | . | 12 | 8.9* | 2 | 0 | 2
COc1cc(CNCCN2CCOCC2)ccc1OCc1cccc(Cl)c1 | . | 3 | -1 | 1 | 0 | 0
O=C(c1ccc(NS(=O)(=O)c2ccc3c(c2)OCCO3)cc1)N1CCCCC1 | -15 | 15 | 0 | 1 | 0 | 0
C#CCOCCOCCOCCNc1nc(N2CCN(C(=O)CCCCCCCCCCNC(=O)[C@H](CCCCN)n3cc(C[C@@H](C)CC)nn3)CC2)nc(N2CCN(C(=O)CCCCCCCCCCNC(=O)[C@H](CCCN=C(N)N)n3cc(C[C@@H](C)CC)nn3)CC2)n1 | 1 | 83* | -2 | 1 | -1 | 0
CN1OC[C@@H]2CN(C(=S)NCCc3ccccc3)[C@H](c3ccc(N4CCCCC4)cc3)C[C@@H]21 | . | . | . | . | 0 | 0
SMILES | H9c2 TAG inh | MC4R antag cAMP | MC4R ag barr | NTR1 agonist | aDG glyco act | Tb MetRS inh
CC(=O)NC1(C)CCC2CC1C(C)=NC2(C)C (centres undefined) | . | . | . | . | 0 | 0
O=C(CBr)c1ccc([N+](=O)[O-])c(CS(=O)(=O)c2ccc(Cl)cc2)c1 | . | 34* | -3 | 2 | 0 | 0
Cc1ccccc1C(=O)Nc1nc(SCc2ccc(Cl)cc2)n[nH]1 | -9 | -9 | 8.7* | 6 | 0 | -1
COc1ccc(CCn2c(C)cc(C(=O)COC(=O)c3cnc(C)cn3)c2C)cc1 | 28 | -2 | 0 | 0 | 0 | 0
Cn1c(=O)c2cc(NC(=O)Nc3cccnc3)ccc2n1-c1ccc(C(C)(C)C)cc1 | 5 | 6 | 6 | . | 0 | 0
O=c1c(Cl)c(Cl)cnn1Cc1ccc(F)cc1 | . | 52* | -2 | 7 | 0 | 0
Cc1cc(C)c2c(N)c3ccccc3nc2n1 | 55* | 1 | 0 | -1 | 2 | 0
CCn1cc([N+](=O)[O-])c(C(=O)N2N=C(c3ccc4ccccc4c3)CC2c2ccccc2O)n1 (centres undefined) | 71* | 10 | 7 | 10 | 0 | -1
Fc1cccc(Cc2c(-c3ccco3)nc3c(Cl)cc(C(F)(F)F)cn23)c1 | . | . | . | . | 0 | 0
O=C(COC(=O)c1cc[n+]([O-])cc1)Nc1cccc(Br)c1 | 17 | 1 | 4 | 0 | 0 | 0
Cc1ccc(S(=O)(=O)NCC(=O)OCC(=O)N2N=C(c3ccc(Cl)cc3)CC2c2ccco2)cc1C (centres undefined) | . | 18 | 9.2* | 0 | 1 | 1
c1ccc(-c2ccc(C3=Nn4c(nnc4-c4cc(-c5ccccc5)n[nH]4)SC3)cc2)cc1 | . | 0 | 9.7* | 10 | 3 | 0
CCOc1ccc(C(=O)Cc2cc(OC)c(OC)cc2[N+](=O)[O-])cc1 | . | -3 | 12* | 2 | 0 | 0
CCc1ccc2nc(SCC(=O)N3CC(=O)Nc4ccccc43)c(C#N)cc2c1 | 51* | 7 | 0 | -6 | 0 | 0
O=C(NCc1ccccc1)C(c1cc2ccccc2o1)n1c(=O)c(-c2ccco2)nc2ccccc21 (centres undefined) | . | . | . | . | 0 | -1
O=C1Cc2ccccc2C(=O)N1 | . | . | . | . | 0 | 22*
O=[N+]([O-])c1ccc(CSc2nc3ncc(Br)cc3[nH]2)cc1 | 2 | 2 | 0 | 2 | 0 | 2
Cc1ccc(S(=O)(=O)N2[C@@H](c3ccc(Cl)cc3)C(C(=O)O)=CC[C@H]2c2cccc(Cl)c2)cc1 | 15 | 7 | -2 | 2 | 0 | 0
COc1ccc2c(c1)c(N=NC(N)=S)c(O)n2CC(=O)c1ccccc1 | . | -1 | 12* | 1 | 0 | -1
NC(=O)C(CC(=O)O)NC(=O)[C@@H]1CCCNc2c(I)cc([N+](=O)[O-])cc2C(=O)N[C@@H](CO)C(=O)N[C@@H](Cc2ccc(O)cc2)C(=O)N1 (some centres undefined) | 1 | 1 | -1 | 0 | 0 | 41*

Source: PubChem BioAssay (several laboratories)
